Measurements taken from publication PMC3647260 (Journal of the American Heart Association: Cardiovascular …, 2013).
≈ marks a conversion by molar mass, not a printed value. Bridge positions count the residues as written; N and C are the ends. Peptide text beside a SMILES is read from it.

Experiments:
[1] = tested on: ldlr^−/− mice; assay type: in vivo, mouse (B6.129S7-Ldlrtm1Her/J, female); details: 4 weeks, Western diet, osmotic pump, vs saline
In short: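 Female ldlr−/− mice on a Western diet received peptide by subcutaneous osmotic pump (10 mg in 100 μL water) or saline. After an overnight fast, plasma cholesterol, triglycerides and glucose were measured at 1, 4 and 8 weeks, using a separate group of animals at each time.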

[2] = tested on: ldlr^−/− mice; assay: Atherosclerotic lesions in the aortic root; assay type: in vivo, mouse (B6.129S7-Ldlrtm1Her/J, female); details: 0.4 mg/mouse i.p. 3 times daily, 4 weeks; n=5/group
In short: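 Female ldlr−/− mice aged 6 weeks were fed a Western diet (21% milk fat, 0.15% cholesterol) and given peptide i.p. (0.4 or 0.7 mg in 200 μL saline every 8 or 12 h), with saline controls. Mice were saline-perfused and hearts OCT-frozen. Every other 10-μm aortic sinus section was taken (15 sections, 300 μm), baked overnight at 55°C and stained with Oil-red-O/hematoxylin. Lesion area, excluding the internal elastic lamina, was averaged per mouse.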

[3] = tested on: NFκB RelA (p65); assay: Immunoblot of phosphorylated NFκB RelA in liver extracts of treated mice; assay type: in vivo, mouse (ldlr^−/−); details: 8 weeks, Western diet, osmotic pump, vs saline; relative ratio to total RelA
[4] = tested on: GAPDH; assay: Pull-down assay, nonspecific control protein, Jurkat extract; assay type: binding, human (Jurkat T cells); details: biotinylated peptide, Jurkat whole-cell extract; immunoblot
[5] = tested on: GAPDH; assay: Pull-down assay, control protein, HepG2 extract; assay type: binding, human (HepG2 cells); details: biotinylated peptide, HepG2 whole-cell extract; immunoblot
In short: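 HepG2 cells were serum-starved overnight in DMEM/1% FBS and lysed in binding buffer (10 mmol/L HEPES pH 7.9, 150 mmol/L NaCl, 0.1% NP-40, protease inhibitors). Biotinylated peptide (10 nmol) was incubated with 1.5 mg extract overnight at 4°C. After clearing at 16 000g, it was captured on Neutravidin beads for 4 h. Beads were washed, boiled in SDS buffer and immunoblotted for importins and GAPDH.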

[6] = tested on: SREBP1; assay: SREBP1 nuclear translocation in sterol-depleted HepG2 cells; assay type: cell-based, human (HepG2 cells)
In short: (§1)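 HepG2 cells were sterol-depleted with hydroxypropyl-β-cyclodextrin for 15 min and rinsed. They were then incubated 2 h in DMEM/5% delipidized FBS with 10 μmol/L MG132 and 0, 10 or 30 μmol/L test compound. Nuclear and cytosolic extracts were immunoblotted for SREBPs, normalized to Lamin A/C or B (nuclear) or GAPDH/β-actin (cytosolic). Percent inhibition of nuclear translocation comes from ≥3 independent experiments.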

[7] = tested on: SREBP2; assay: SREBP2 nuclear translocation in sterol-depleted HepG2 cells; assay type: cell-based, human (HepG2 cells); details: 2 hours after HPCD
In short: as §1

[8] = tested on: SREBP1; assay: SREBP1 protein in liver extracts of treated mice; assay type: in vivo, mouse (ldlr^−/−); details: Western diet, osmotic pump, vs saline; P<0.05; 8 weeks in Figure 6
[9] = tested on: SREBP2; assay: SREBP2 protein in liver extracts of treated mice; assay type: in vivo, mouse (ldlr^−/−); details: Western diet, osmotic pump, vs saline; P<0.05; 8 weeks in Figure 6
[10] = tested on: SREBP1 and SREBP2 and their target gene transcripts; assay: Quantitative PCR of SREBP and target gene transcripts in liver; assay type: in vivo, mouse (ldlr^−/−); details: osmotic pump, vs saline, n=5; for hmgcr (HMG-CoA reductase) mRNA in liver: P<0.005
In short: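 Total liver RNA from Western diet-fed ldlr−/− mice, given peptide or saline by osmotic pump for 4 or 8 weeks, was reverse-transcribed. Transcripts were quantified by real-time PCR with TaqMan probes, using 18S […] as the invariant control.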

[11] = tested on: NPC1L1; assay: NPC1L1 protein in whole-cell liver extracts; assay type: in vivo, mouse (ldlr^−/−); details: 8 weeks, osmotic pump, vs saline; ratio to β actin; 4 mice/group; P<0.05
[12] = tested on: HDAC3; assay: HDAC3 in liver nuclear extracts; assay type: in vivo, mouse (ldlr^−/−); details: 8 weeks, osmotic pump, vs saline; 5 mice/group
In short: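 Liver nuclear extracts came from Western diet-fed ldlr−/− mice after 8 weeks of subcutaneous osmotic pump dosing (10 mg in 100 μL water) or saline; phosphatase inhibitors were added. HDAC3 was immunoblotted and expressed as a ratio to β-actin. Groups were compared by Mann–Whitney test.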

[13] = tested on: ChREBP; assay: Glucose-induced nuclear translocation of ChREBP in HepG2 cells; assay type: cell-based, human (HepG2 cells); details: 30 μmol/L, 24 hours; 25 mmol/L glucose + 100 nmol/L insulin after starvation; 3 experiments; P<0.05
In short: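 HepG2 cells (kept in DMEM/10% FBS) were starved 24 h in DMEM with 5.5 mmol/L glucose. They were refed 25 mmol/L glucose plus 100 nmol/L insulin, with or without 30 μmol/L test compound, for 24 h. Nuclear and cytosolic extracts were prepared with phosphatase inhibitors and immunoblotted for ChREBP, with lamin loading controls for nuclear fractions.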

[14] = Blood cell counts, blood chemistries and overt signs of toxicity; assay type: in vivo, mouse (ldlr^−/−)
In short: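 Western diet-fed ldlr−/− mice, treated or saline controls. Complete blood counts were run by a clinical hematology laboratory, and lymphocyte subsets were measured by flow cytometry.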

[15] = Solubility; assay type: physicochemical; details: method not given
[16] = liver, spleen, pancreas, and lungs, ref not given; cited from earlier work
[17] = tested on: microbial and autoimmune inflammation; details: ref [29]; cited from earlier work
[18] = tested on: NOD mice; details: intense, short-term treatment, ref [20]; cited from earlier work
[19] = ldlr^−/− mice fed a Western diet

CSCC[C@@H]1NC(=O)[C@H](CC(C)C)NC(=O)[C@H](CCCCN)NC(=O)[C@H](CCC(N)=O)NC(=O)[C@H](CCCNC(=N)N)NC(=O)[C@H](CCCCN)NC(=O)[C@H](CCCNC(=N)N)NC(=O)[C@H](CCC(N)=O)NC(=O)[C@H](C(C)C)NC(=O)[C@@H](NC(=O)[C@@H]2CCCN2C(=O)[C@H](C)NC(=O)[C@H](CC(C)C)NC(=O)[C@H](CC(C)C)NC(=O)[C@H](C)NC(=O)[C@H](CC(C)C)NC(=O)[C@H](CC(C)C)NC(=O)[C@@H](NC(=O)[C@H](C)NC(=O)[C@@H]2CCCN2C(=O)[C@H](CC(C)C)NC(=O)[C@H](CC(C)C)NC(=O)[C@H](C)NC(=O)[C@@H](NC(=O)[C@H](C)NC(=O)[C@H](C)N)C(C)C)C(C)C)CSSC[C@@H](C(=O)O)NC(=O)[C@@H]2CCCN2C1=O [cSN50.1] (H-AAVALLPAVLLALLAPCVQRKRQKLMPC-OH; disulfide 17-28)
plasma ALT (alanine transaminase) [1]: significantly reduced
plasma AST (aspartate transaminase) [1]: significantly reduced
protection from atherosclerosis, lower dose [2]: not protected
phosphorylated NFκB RelA (p65) in cytosolic and nuclear fractions of liver cells [3]: significantly reduced
interaction with GAPDH [4]: not with the nonspecific cytoplasmic control protein GAPDH
interaction with GAPDH [5]: not with the control protein, GAPDH
precursor pSREBP1 in cytosolic fraction ([6]; 30 μmol/L, 2 hours after HPCD, 4 experiments): remained unchanged
nSREBP1 in cytosolic fraction ([6]; 30 μmol/L, 2 hours after HPCD, 4 experiments, P<0.05): significantly more
processing of SREBP precursors to nuclear (mature) forms, SREBP1 ([6]; 2 hours after HPCD, cytosolic fraction): unaffected
further reduction of nuclear nSREBP1 at 30 μmol/L ([6]; gradual sterol depletion, 24 hours, 30 vs 10 μmol/L): did not further reduce nSREBP1 in the nucleus by a significant amount
completeness of SREBP nuclear transport inhibition ([6]; rapid and gradual sterol depletion protocols, HepG2): did not completely reduce nuclear transport of SREBPs
concentration dependence of nSREBP1 nuclear reduction ([6]; rapid depletion with HPCD, 2 hours, 0, 10 or 30 μmol/L): concentration dependent
nSREBP2 in cytosolic fraction ([7]; 30 μmol/L, 3 experiments): not significantly increased
precursor pSREBP2 in cytosolic fraction ([7]; 30 μmol/L, 3 experiments): remained unchanged
processing of SREBP precursors to nuclear (mature) forms, SREBP2 ([7]; cytosolic fraction): unaffected
nuclear SREBP1 protein in liver [8]: reduced
precursor SREBP1 protein in liver [8]: reduced
nuclear SREBP2 protein in liver [9]: reduced
precursor SREBP2 protein in liver [9]: reduced
abcg5 transcripts in liver ([10]; 4 and 8 weeks): not reduced
abcg8 transcripts in liver ([10]; 4 and 8 weeks): not reduced
hmgcr (HMG-CoA reductase) mRNA in liver ([10]; 4 weeks): significantly decreased expression
srebf1 (SREBP1) transcripts in liver ([10]; 4 weeks, P<0.05): reduced
hmgcr (HMG-CoA reductase) mRNA in liver ([10]; 8 weeks): significantly decreased expression
acly (ATP citrate lyase) transcripts in liver ([10]; 8 weeks, P<0.05): significantly reduced
fasn1 (fatty acid synthase-1) transcripts in liver ([10]; 8 weeks, P<0.05): significantly reduced
srebf1 (SREBP1) transcripts in liver ([10]; 8 weeks, P<0.05): reduced
srebf2 (SREBP2) transcripts in liver ([10]; 8 weeks, P<0.05): reduced
NPC1L1 protein in liver [11]: significant NTM‐induced reduction
HDAC3 nuclear content in liver [12]: not significantly changed
attenuation of nuclear accumulation of ChREBP [13]: ≈ 50%
blood cell populations and blood chemistries ([14]; 8 weeks of treatment, other than changes shown, vs control animals): did not reveal any significant changes
blood chemistries [14, 19]: normal blood chemistries
red blood cells, white blood cells, major lymphocyte subsets, blood platelets [14, 19]: no changes
other side effects ([14]; subcutaneous osmotic pumps, 8 weeks): no other side effects were observed
solubility [15]: 100 mg/mL (≈ 33.5 mM)
delivery to blood cells and organs [16]: easily delivered
biomarkers (liver transaminases) in other models of liver inflammation [17]: significantly reduced
suppression of diabetes, duration [18]: 1 year
